Measurements as given in ChEMBL document CHEMBL4513216, “Probing the Open Global Health Chemical Diversity Library for Multistage-Active Starting Points for Next-Generation Antimalarials” (ACS Infect Dis, 2020).

Test: Toxicity liver stage against HepG2, at 10uM
Type: cell-based
Parameters: test concentration 10 uM, cell line HepG2-A16-CD81EGFP
Settings: human, HepG2-A16-CD81EGFP cells; read-out: INHIBITION
How it was run: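 Uninfected HepG2-A16-CD81EGFP cells, 3 × 10^3 per well, 1536-well, plated on prespotted compound at 10 μM final, parasite-free screening media added to match infected plates; puromycin 10 μM positive, DMSO 0.5% negative; run in parallel with 48 h PbLuc assay at 37 °C, 5% CO2; viability by CellTiter-Glo luminescence, normalized to controls.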

| Compound | cytotoxicity at 10 µM [%] |
| --- | --- |
| c1ccc(CCCN2CC[C@H](c3nnc(-c4cccnc4)o3)C2)cc1 | -6.1 |
| Cc1nn(C)cc1C1CC(=O)Nc2c1cnn2C (stereo unspecified) | 2.8 |
| O=C(c1cnn2c1OCCC2)N1CCC(Cc2ccccc2)CC1 | 0.524 |
| CC(C)NC(=O)N1CCOC2(CCNCC2)C1 | -2.69 |
| NCC1[C@H]2CN(Cc3cccc(Cl)c3)C[C@@H]12 (stereo partly specified) | -9.17 |
| O=S(=O)(C1CC1)N1CCc2ncnc(-c3ccsc3)c2CC1 | 4.8 |
| CC(C)NC(=O)N1CCOC2(CCCN(c3cccc(C#N)c3)C2)C1 (stereo unspecified) | 11.8 |
| CS(=O)(=O)N1CCN(C(=O)c2cccc(Cl)c2)CC2(CNC(=O)C2)C1 (stereo unspecified) | 6.86 |
| COCC1CN(CC2CC2)Cc2ncn(CC3CC3)c21 (stereo unspecified) | 4.42 |
| CCOC[C@@H]1CC[C@H]2[C@H](CCN2C(=O)c2ccncc2F)O1 | -2.86 |
| CCOCCCNC(=O)c1nnn(Cc2ccccc2)c1OC | 9.32 |
| O=C(c1noc2c1CCCC2)N1CCCC(c2nccs2)C1 (stereo unspecified) | -2.66 |
| COc1ccc2c(c1)C(=O)NC1(CC2)CCN(Cc2ccc(F)cc2)C1 (stereo unspecified) | 8.16 |
| COCCN1CCCC(c2nc(C)n3c(C)c(C)sc23)C1 (stereo unspecified) | -21.5 |
| Cc1c(C2CCCN(C(=O)OC(C)(C)C)C2)n2c(nc1=O)CCC2 (stereo unspecified) | -16 |
| CNC(=O)C1(c2cnccn2)CCCN1C(=O)c1ccccc1F (stereo unspecified) | -17.1 |
| CNC(=O)C1(c2cnccn2)CCCN1C(=O)c1cccc(C)n1 (stereo unspecified) | -18.6 |
| O=C(c1cncc(Br)c1)N1CCC(O)(Cn2ccc3ccncc32)CC1 | 2.44 |
| Cc1ccc2nc(C3CCCN(CC(C)C)C3)nc(O)c2c1 (stereo unspecified) | 5.48 |
| O=C(CCc1nc(-c2cccnc2)no1)N(CC1CCOC1)C1CC1 (stereo unspecified) | 10.8 |
| N#CCCCS(=O)(=O)NC1(c2cccc(Cl)c2)CC1 | -1.39 |

| Compound | cytotoxicity at 10 µM [%] |
| --- | --- |
| O=C(COc1ccc(Br)cc1F)Nc1cn[nH]c1 | -24.1 |
| CCSCCC(=O)NCc1cnn(-c2ccc(F)cc2F)c1 | -5.61 |
| COc1cc2c(cc1OC)CN(C(=O)NC(C)c1nncn1C)CC2 (stereo unspecified) | -4.54 |
| CN(c1ccccc1)S(=O)(=O)c1cc2c(c(C(=O)O)c1)OCCO2 | -9.47 |
| CC(NC(=O)Nc1ccccc1CN1CCOCC1)c1nccs1 (stereo unspecified) | 2.1 |
| NC(=O)CCNC(=O)NCC1(c2ccccc2Cl)CCC1 | -53.1 |
| COc1cccc(CN(C)C(=O)CN2CCN(CCO)CC2)c1 | 12.3 |
| O=C1CCCN1Cc1nnc2n1CCN(Cc1ccco1)C2 | 0.686 |
| CCS(=O)(=O)N1CCN(CCOC)c2ncccc2C1 | 4.37 |
| CCCS(=O)(=O)N1CC[C@H]2O[C@H](c3nnc(C)o3)CC[C@H]21 | -77.4 |
| CCOCC1CN(S(=O)(=O)C2CC2)Cc2cnn(C)c21 (stereo unspecified) | -66.8 |
| O=C(NCC1Cn2nnc(-c3ccsc3)c2CO1)c1ccc[nH]1 (stereo unspecified) | 2.28 |
| CCO[C@H]1CN(C(=O)c2ccnnc2)[C@@H]2COC[C@H]12 | 0.403 |
| Cn1ccnc1CN1CC[C@@H](NS(C)(=O)=O)[C@@H]1Cc1cccnc1 | 8.54 |
| CN(C)C[C@@H]1CN(C(=O)Cc2ccc3ccccc3c2)C[C@@H]1CO | -8.4 |
| COc1ccc2nc(O)c(CN(C)Cc3ncc[nH]3)cc2c1 | 0.55 |
| O=C(O)C1(n2ccnc2)CCN(Cc2ccc3occc3c2)CC1 | -4.31 |
| Cc1ccc(CCNC(=O)Cn2nc(C)n(Cc3ccccc3)c2=O)o1 | 1.33 |
| Cc1cc(CN2CCN(CC3CC3)[C@@H]3CS(=O)(=O)C[C@@H]32)cc(C)c1O | 2.78 |
| O=C(c1cccc(-n2cccn2)c1)N1CCCOC(CN2CCCC2)C1 (stereo unspecified) | -7.33 |
| NC(=O)CCNC(=O)C1(N2CCCCC2)Cc2ccccc2C1 | -8.56 |

| Compound | cytotoxicity at 10 µM [%] |
| --- | --- |
| Cc1c(CN2CCC(C(=O)O)(n3cccn3)CC2)oc2ccccc12 | -2.67 |
| CCN1CCC2(CCC1=O)CN(c1nccc(N)n1)CCN2C (stereo unspecified) | 0.562 |
| CC(=O)c1cc(CN2C[C@@H](N(C)C)[C@H](C(C)C)C2)cs1 | 0.305 |
| COc1cccc(C(=O)N2C[C@@H](C(=O)O)[C@H](c3ccccc3C)C2)c1 | 0.291 |
| Cc1oc(-c2cccc(F)c2F)nc1CN(CCO)C(C)C | -15.2 |
| CC(CO)CN(Cc1ccccc1)C(=O)c1csc(CN(C)C)n1 (stereo unspecified) | -8.69 |
| Cc1c(CN(C)c2cc(C3CCCNC3)ncn2)[nH]c2ccccc12 (stereo unspecified) | 1.99 |
| Cc1cccnc1CN1CCN(C(=O)c2cc(Cl)c[nH]c2=O)CC1 | 6.22 |
| OC(CNc1ncnc2c1CCNCC2)C(F)(F)F (stereo unspecified) | -4.92 |
| CCCC(C)CN1CCC(n2cc(CCCO)nn2)CC1 (stereo unspecified) | 3.22 |
| OC1(CN2CCCC2)CCCN(Cc2ccc(F)cc2Cl)C1 (stereo unspecified) | 20.9 |
| CN(Cc1nccs1)c1nc(-c2ccccn2)nc2c1CCNCC2 | -14 |
| Cc1nc2n(n1)CC(NCc1cc(Cl)c3c(c1)OCCO3)CC2 (stereo unspecified) | -6.14 |
| CCn1ccnc1CN1CCCN(C(=O)c2scnc2C)CC1 | -7.77 |
| CC(C)c1nnc2n1CCN(CCC(=O)N1CCc3ccccc31)C2 | -21.1 |
| Cc1cnn(CC2CCCN2Cc2nnc(C3CC3)n2C)c1 (stereo unspecified) | -12.2 |
| CCn1ccnc1CN1CCCN(C(=O)Cc2ccccc2C)CC1 | -1.99 |
| O=C(Cc1ccccn1)N1CCN(C(=O)CC2CCCCC2)CC1 | 5.35 |
| CCC(C)C(=O)NCc1ccc(-n2cncn2)nc1 (stereo unspecified) | 8.85 |
| Cc1ccc(C)c(NC(=O)C(C)N2CCCN(c3nccs3)CC2)c1 (stereo unspecified) | -19.8 |
| CCCC(=O)N1CCc2c(CNS(C)(=O)=O)cncc2C1 | 4.36 |

| Compound | cytotoxicity at 10 µM [%] |
| --- | --- |
| c1cnc(NC[C@H]2OC[C@@H]3CCN(Cc4ccsc4)C[C@@H]32)nc1 | -2.01 |
| CCN1CCC2(COCc3cnc(NCC4CC4)nc32)C1 (stereo unspecified) | -12.9 |
| COCC1CN(Cc2cccnc2)Cc2nnn(CC3CC3)c21 (stereo unspecified) | -0.0925 |
| COCC1CN(c2ccc(C)nn2)Cc2cnn(CC3CCOCC3)c21 (stereo unspecified) | 4.62 |
| CN(C)c1cc(C2CCCNC2)ccn1 (stereo unspecified) | -2.68 |
| Cn1cc(CN2C[C@@H]3COC[C@]3(C(=O)NCc3ccccn3)C2)cn1 | -1.07 |
| Cc1ccc(CN2CCc3c(CN(C)C)n[nH]c3C2)s1 | 1.93 |
| CC(C)n1cnc2c1C(C(=O)N1CCCC1)N(CC1CC1)CC2 (stereo unspecified) | 6.59 |
| O=C(C1=CC2(CCN(CCO)CC2)c2ccccc21)N1CCCC1 | -1.16 |
| c1cncc(OCC2CC3(CCN(CC4CC4)CC3)CO2)c1 (stereo unspecified) | 4.95 |
| Cn1nccc1-c1ncc2c(c1C(=O)O)CCN(Cc1cccnc1)C2 | 8.07 |
| O=C(NCCc1ccccn1)[C@@]12CCO[C@@H]1CCN(C1CCC1)C2 | 8.03 |
| COCC1Cn2nnc(-c3cnn(C)c3)c2CN1Cc1ccoc1 (stereo unspecified) | 6.44 |
| COCCN1CCCn2c(nc(Cn3cncn3)cc2=O)C1 | 3.39 |
| O=C(NCCn1nc(C2CCNC2)c2cccnc21)C1CC1 (stereo unspecified) | -25.8 |
| CCN1CC[C@]2(CN(Cc3nccs3)C[C@H]2c2ccccc2)C1=O | 4.89 |
| COCCN1C[C@@H](C)[C@@]2(COCCN(C(=O)c3ccno3)C2)C1 | 7.4 |
| Cn1ccc(C(=O)NC2CCC23CCN(C(=O)c2ccncc2)CC3)c1 (stereo unspecified) | -9.84 |
